Read-outs that look alike come from different tables or passages of the source.
Assays:
DnaK-DnaJ complex = DnaK-DnaJ complex (Escherichia coli, UniProt P0A6Y8); test: ATPase assay of the DnaK-DnaJ system; assay type: biochemical; details: for effect on stimulatory activity of DnaJ on DnaK ATPase: DnaJ titration
DnaK-DnaJ interaction = DnaK-DnaJ interaction (Escherichia coli, UniProt P0A6Y8); test: DnaK-DnaJ interaction by FRET; assay type: binding; details: for effect on binding of DnaJ to DnaK: ATP 2 mM
DnaK-DnaJ interaction, sequence (P0A6Y8 whole entry, the tested form may be a part): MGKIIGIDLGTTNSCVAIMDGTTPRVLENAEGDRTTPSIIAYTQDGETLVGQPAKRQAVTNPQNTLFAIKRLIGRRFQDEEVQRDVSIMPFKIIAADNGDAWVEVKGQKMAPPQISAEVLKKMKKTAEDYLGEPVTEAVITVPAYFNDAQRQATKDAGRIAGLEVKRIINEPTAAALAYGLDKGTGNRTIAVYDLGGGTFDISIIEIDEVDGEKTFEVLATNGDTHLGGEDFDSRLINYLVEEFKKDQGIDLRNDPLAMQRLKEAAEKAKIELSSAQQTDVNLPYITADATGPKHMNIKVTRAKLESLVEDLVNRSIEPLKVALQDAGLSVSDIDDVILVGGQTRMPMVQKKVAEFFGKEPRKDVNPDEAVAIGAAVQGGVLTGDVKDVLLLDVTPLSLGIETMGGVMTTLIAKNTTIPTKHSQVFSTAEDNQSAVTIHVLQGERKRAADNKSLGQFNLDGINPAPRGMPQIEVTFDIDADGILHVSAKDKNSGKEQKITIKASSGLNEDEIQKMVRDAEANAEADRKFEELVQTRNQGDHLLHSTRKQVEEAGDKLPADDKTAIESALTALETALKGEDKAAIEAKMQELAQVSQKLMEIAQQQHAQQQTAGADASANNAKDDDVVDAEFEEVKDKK

[1] = target: J domain (residues 2–108) (Escherichia coli, UniProt P08622); test: Isothermal calorimetry; assay type: binding; details: truncated J domain residues 2–108
J domain (residues 2–108), sequence (P08622 2-108): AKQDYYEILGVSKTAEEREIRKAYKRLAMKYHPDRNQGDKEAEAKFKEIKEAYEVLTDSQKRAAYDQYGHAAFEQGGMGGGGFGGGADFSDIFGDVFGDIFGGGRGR

DnaK-GrpE = DnaK-GrpE (Escherichia coli, UniProt P0A6Y8); test: GrpE-mediated stimulation of DnaK ATP turnover; assay type: biochemical
In short: (§1)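 ATP turnover was measured for purified E. coli DnaK (His-tag cleaved) in the established ATPase assay, alone or with the stimulating partner named. Results are means of triplicates ± SEM.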

DnaK-DnaJ = DnaK-DnaJ (Escherichia coli, UniProt P0A6Y8); assay type: binding
DnaK-DnaJ, sequence (P0A6Y8 whole entry): as the sequence (P0A6Y8 whole entry, the tested form may be a part) above
In short: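 Firefly luciferase was partially digested and adsorbed onto microtiter wells. DnaK was added with DnaJ titrated, in the presence or absence of test compound. Bound DnaK was detected with an anti-DnaK antibody. Each point is the mean of triplicates ± SEM.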

DnaK [2] = target: T1, DnaK (Escherichia coli, UniProt P0A6Y8); test: Tryptophan fluorescence response of DnaK to ATP binding; details: myricetin 100 μM, DnaK 5 μM, ATP 100 μM
T1 sequence (P0A6Y8 whole entry): as the sequence (P0A6Y8 whole entry, the tested form may be a part) above
In short: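 Apo-DnaK (6 μM) was preincubated with test compound (125 μM) for 1 h at 37 °C. Then 500 μM ATP or buffer (Tris, KCl, MgCl2, pH 7.4) was added as one-fifth of the final volume; these are pre-mix concentrations. Tryptophan emission was scanned from 300–400 nm at 295 nm excitation. Runs were done in triplicate.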

DnaJ = DnaJ (Escherichia coli, UniProt P08622); test: Isothermal calorimetry; assay type: binding; details: DnaJ 10 μM; titrations noisy
DnaJ, sequence (P08622 whole entry): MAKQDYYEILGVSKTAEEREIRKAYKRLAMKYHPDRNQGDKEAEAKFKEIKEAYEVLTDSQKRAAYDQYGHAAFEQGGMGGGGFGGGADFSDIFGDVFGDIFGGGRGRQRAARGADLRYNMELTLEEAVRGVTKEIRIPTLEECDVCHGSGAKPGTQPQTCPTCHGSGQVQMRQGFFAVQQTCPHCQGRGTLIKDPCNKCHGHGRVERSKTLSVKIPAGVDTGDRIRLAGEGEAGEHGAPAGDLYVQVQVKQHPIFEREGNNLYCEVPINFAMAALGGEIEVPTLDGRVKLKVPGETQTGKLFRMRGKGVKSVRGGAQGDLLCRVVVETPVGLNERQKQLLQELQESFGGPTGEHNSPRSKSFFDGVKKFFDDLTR

DnaK (wild type) = DnaK (wild type) (Escherichia coli, UniProt P0A6Y8); test: Tryptophan fluorescence quench, apparent affinity of myricetin for DnaK; assay type: binding; details: apparent affinity (Kapp), wild type DnaK 3 μM, ATP 1 mM
DnaK (wild type), sequence (P0A6Y8 whole entry): as the sequence (P0A6Y8 whole entry, the tested form may be a part) above
In short: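 Test compound was added at various concentrations to wild-type DnaK, read at 342 nm (Ex 295 nm) for tryptophan fluorescence quench. Conditions were 5 μM nucleotide-free DnaK alone, 5 μM DnaK with 2 mM ATP, or 3 μM DnaK with 1 mM ATP. Apo-DnaK was eluted from the ATP column with 1 M NaCl. DnaK-free controls were subtracted. Triplicates, ± SEM.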

DnaK [3] = target: T1, DnaK; test: Intrinsic ATPase activity of DnaK; assay type: biochemical
In short: as §1

DnaK K106A = DnaK K106A (Escherichia coli, UniProt P0A6Y8, K106A); test: Tryptophan fluorescence quench, DnaK K106A control mutant; assay type: binding
In short: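 DnaK alanine mutants were used at 3 μM with 1 mM ATP. Test compound was added at various concentrations, and quench of intrinsic tryptophan fluorescence was read at 342 nm (Ex 295 nm). Readings from controls lacking DnaK were subtracted, and apparent affinity was derived from the concentration series.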

DnaK-DnaJ-GrpE = DnaK-DnaJ-GrpE (Escherichia coli, UniProt P0A6Y8); test: ATPase assay of DnaK-DnaJ in the presence of GrpE; assay type: biochemical; details: saturating GrpE (2 μM); DnaK 0.6 μM, DnaJ 1 μM
DnaK-DnaJ-GrpE, sequence (P0A6Y8 whole entry): as the sequence (P0A6Y8 whole entry, the tested form may be a part) above
In short: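 Purified E. coli DnaK (0.6 μM) and DnaJ (1 μM), with His-tags cleaved, were run in the established ATPase assay with GrpE at 2 μM or a range of GrpE levels. Test compound was given as a dose series, and IC50 was taken from the dose response. Values are means of triplicates ± SEM.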

DnaK-J domain = DnaK-J domain (Escherichia coli, UniProt P0A6Y8); test: J domain stimulation of DnaK ATP turnover; assay type: biochemical
DnaK-J domain, sequence (P0A6Y8 whole entry, the tested form may be a part): as above
In short: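 For J-domain-stimulated turnover, His-tagged DnaJ J domain (residues 2–108) was purified with an extra gel-filtration step and stored in Tris pH 7.5 with 150 mM KCl and 5 mM MgCl2. It was then run in the established DnaK ATPase assay. Results are means of triplicates ± SEM.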

DnaK [4] = target: T1, DnaK; test: Peptide substrate; assay type: biochemical; details: model substrate NRLLLTG
In short: as §1

[5] = read-out: IC50 against the DnaK-DnaJ system, DnaK 0.6 μM, DnaJ 1 μM

DnaK-DnaJ complex, sequence (P0A6Y8 whole entry, one chain of several): as the sequence (P0A6Y8 whole entry, the tested form may be a part) above

O=C(O[C@@H]1Cc2c(O)cc(O)cc2O[C@@H]1c1ccc(O)c(O)c1)c1cc(O)c(O)c(O)c1 [ECG, epicatechin-3-gallate]
IC50 (DnaK-DnaJ complex): 6 ± 0.9 µM

COc1cc(OC)c2c(=O)c(O)c(-c3ccc(OC)c(OC)c3)oc2c1 [QTE, quercetin tetramethyl (5,7,3′,4′) ether]
IC50 (DnaK-DnaJ complex; [5]): > 200 µM

O=c1cc(-c2cc(O)c(O)c(O)c2)oc2cc(O)cc(O)c12 [hieracin]
IC50 (DnaK-DnaJ complex; [5]): 28.2 µM

O=c1c(O)c(-c2ccc(O)cc2)oc2cc(O)cc(O)c12 [kaempferol]
IC50 (DnaK-DnaJ complex): > 200 µM

O=c1cc(-c2ccc(O)c(O)c2)oc2cc(O)cc(O)c12 [luteolin]
IC50 (DnaK-DnaJ complex): 9.4 µM

O=c1c(O)c(-c2cc(O)c(O)c(O)c2)oc2cc(O)cc(O)c12 [myricetin]
weakening of Kapp between DnaJ and DnaK (DnaK-DnaJ interaction; 25 μM myricetin, Kapp approx. 560 nM without compound): 5.3 fold | effect on binding of DnaJ to DnaK (DnaK-DnaJ interaction): significantly reduced | binding to J domain by ITC [1]: failed to bind | effect on stimulation of DnaK by GrpE (DnaK-GrpE): did not influence | decrease of maximal amount of bound DnaK (DnaK-DnaJ; 20 μM myricetin): approximately 40% | amount of DnaJ required to promote DnaK binding to luciferase (DnaK-DnaJ; 20 μM myricetin (62 nM without compound)): 1 µM | tryptophan fluorescence response to ATP binding (DnaK [2]): responded normally | binding to DnaJ by ITC (DnaJ): no apparent affinity | Kd (DnaK (wild type)): 55 ± 7 µM | IC50 (DnaK-DnaJ complex): 14.5 µM | inhibition (up to, maximal) (DnaK-DnaJ complex; DnaK 0.6 μM, DnaJ 1 μM): up to 75% | effect on stimulatory activity of DnaJ on DnaK ATPase (DnaK-DnaJ complex; myricetin 50 μM): dramatically weakened | effect on stimulatory activity of DnaJ on DnaK ATPase (DnaK-DnaJ complex; myricetin 200 μM): completely suppressed | inhibition at 200 µM (DnaK-DnaJ complex; read-out: percent inhibition): 75% | effect on intrinsic ATPase activity of DnaK (DnaK [3]): no effect | Kd (DnaK K106A): 43 ± 5 µM | apparent affinity of myricetin in the presence of DnaJ and GrpE (DnaK-DnaJ-GrpE): significantly enhanced | effect on J domain stimulatory activity (DnaK-J domain): able to block | effect on peptide-mediated stimulation of ATP turnover (DnaK [4]): no effect

O=c1c(O)c(-c2ccc(O)c(O)c2)oc2cc(O)cc(O)c12 [quercetin]
IC50 (DnaK-DnaJ complex): 27.6 µM | inhibition (up to, maximal) (DnaK-DnaJ complex; DnaK 0.6 μM, DnaJ 1 μM): up to 67%

COc1cc(O)c2c(=O)c(O)c(-c3ccc(O)c(O)c3)oc2c1 [rhamnetin]
activity against DnaK-DnaJ (DnaK-DnaJ complex; DnaK 0.6 μM, DnaJ 1 μM): inactive

(±)-catechin
effect on binding of DnaJ to DnaK (DnaK-DnaJ interaction): did not inhibit
